Series [1] is classed as in vivo, human. The settings on record: for Cmax, gMean / AUC(0-t) / AUC(0-inf) / half-life / Cmax / AUC0–tz, gMean: plasma; for AUC(0-t) / AUC(0-inf) / half-life / Cmax: male, human; for AUC(0-t): AUC0–tz; for AUC(0-inf): AUC0–∞; for AUC0–tz, Adjusted gMean Ratio (90% CI) / Cmax, Adjusted gMean Ratio (90% CI): probe drug + steady-state BI 425809 25 mg vs probe drug only.
Series [2] deals with P-gp (Homo sapiens, UniProt P08183). It counts as in vitro ADME. The following applies: Caco-2 cell monolayer; zosuquidar 1 μM, BI 425809 1-100 μM. The procedure, abridged: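 Bidirectional Caco-2 monolayer transport in HBSS with 15 mM HEPES, pH 7.4, after 30 min equilibration. [³H]digoxin (1 μM) went in the donor side, and test compound (1–100 μM) or zosuquidar (1 μM) on both sides. After 30 min preincubation, sampling ran to 90 min and was read by scintillation counting. Papp gave the B-to-A/A-to-B efflux ratio, and IC50 with slope factor came from nonlinear regression of efflux ratio against inhibitor concentration.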
P-gp, sequence (P08183 whole entry): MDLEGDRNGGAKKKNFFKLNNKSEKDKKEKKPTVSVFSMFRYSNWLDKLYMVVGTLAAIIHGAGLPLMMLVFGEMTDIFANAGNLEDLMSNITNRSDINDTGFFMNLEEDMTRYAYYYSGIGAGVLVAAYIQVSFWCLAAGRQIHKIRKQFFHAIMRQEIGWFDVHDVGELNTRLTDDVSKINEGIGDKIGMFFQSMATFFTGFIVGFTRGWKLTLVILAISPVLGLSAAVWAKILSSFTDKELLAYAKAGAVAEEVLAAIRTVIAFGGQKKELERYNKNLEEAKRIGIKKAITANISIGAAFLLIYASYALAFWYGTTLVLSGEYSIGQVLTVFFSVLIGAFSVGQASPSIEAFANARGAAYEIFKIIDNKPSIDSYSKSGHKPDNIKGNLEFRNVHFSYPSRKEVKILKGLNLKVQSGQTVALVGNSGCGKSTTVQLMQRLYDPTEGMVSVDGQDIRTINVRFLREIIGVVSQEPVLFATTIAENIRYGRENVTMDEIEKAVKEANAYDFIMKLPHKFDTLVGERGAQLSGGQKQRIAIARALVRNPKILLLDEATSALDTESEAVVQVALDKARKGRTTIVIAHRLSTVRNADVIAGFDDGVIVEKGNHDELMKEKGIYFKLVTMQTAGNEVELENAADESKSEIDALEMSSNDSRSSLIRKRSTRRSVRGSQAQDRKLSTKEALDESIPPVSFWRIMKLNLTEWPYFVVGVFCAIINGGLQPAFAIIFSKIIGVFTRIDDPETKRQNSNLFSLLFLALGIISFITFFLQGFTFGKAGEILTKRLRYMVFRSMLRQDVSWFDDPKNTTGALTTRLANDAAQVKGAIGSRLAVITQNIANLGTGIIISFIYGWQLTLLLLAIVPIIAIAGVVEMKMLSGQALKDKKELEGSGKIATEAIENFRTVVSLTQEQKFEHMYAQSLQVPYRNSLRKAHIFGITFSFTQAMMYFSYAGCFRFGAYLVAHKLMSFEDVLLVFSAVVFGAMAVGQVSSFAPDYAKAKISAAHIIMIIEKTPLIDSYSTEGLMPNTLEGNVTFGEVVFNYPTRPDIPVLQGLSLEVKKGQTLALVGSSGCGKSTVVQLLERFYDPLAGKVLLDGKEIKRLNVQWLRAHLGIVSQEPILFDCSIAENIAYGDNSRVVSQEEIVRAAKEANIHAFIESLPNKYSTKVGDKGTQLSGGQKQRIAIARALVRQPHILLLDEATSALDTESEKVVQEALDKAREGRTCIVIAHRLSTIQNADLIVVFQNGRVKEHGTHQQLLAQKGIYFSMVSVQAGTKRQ

[3] abbreviates: +BI 425809 25 mg at steady state.
The mark [4] stands for this setting: Probe Drug + BI 425809 25 mg once daily at steady state, healthy males.
The mark [5] stands for this setting: arithmetic mean (SD), +BI 425809 25 mg at steady state.
[6] abbreviates: gMean, Probe Drug + BI 425809 25 mg once daily at steady state, healthy males.
Setting [7] is: gMean, Probe Drug Only, healthy males.
Setting [8] is: probe drug alone (cocktail or digoxin alone).

From paper PMC9988221 (Journal of Clinical Psychopharmacology, 2023) come the findings set out here.

Structures are written as SMILES. Where two headings read alike, the source gives them in different places. Marks after values point to notes of the source that are not given here.

On to `C[C@H]1O[C@@H](O[C@H]2[C@@H](O)C[C@H](O[C@H]3[C@@H](O)C[C@H](O[C@H]4CC[C@@]5(C)[C@H](CC[C@@H]6[C@@H]5C[C@@H](O)[C@]5(C)[C@@H](C7=CC(=O)OC7)CC[C@]65O)C4)O[C@@H]3C)O[C@@H]2C)C[C@H](O)[C@@H]1O` [Digoxin, digoxin], for which the “Cmax, arithmetic mean (SD)” value in series [1] (setting [3]) and in series [1] (setting [8]) was 1.1 (0.3) ng/mL throughout. The “Cmax, gMean” value in series [1] (setting [4]) is given as 1.1 ng/mL; in series [1] (Probe Drug Only, healthy males), 1.1 ng/mL. The AUC(0-t) (as a rule, the area under the concentration-time curve up to a stated or last time point) was 10 ng·h/mL in series [1] (setting [5]), 9.5 ng·h/mL in series [1] (setting [6]) and 9.7 ng·h/mL in series [1] (setting [7]). Moreover, the AUC(0-inf) – broadly, total exposure, with the tail of the curve extrapolated – in series [1] (setting [5]) amounted to 20.1 ng·h/mL. Also, the half-life (commonly the time in which the quantity being followed falls by half) in series [1] (t1/2, arithmetic mean (SD), +BI 425809 25 mg at steady state) was 54.2 h. The “adjusted gMean ratios for AUC0–tz and Cmax (in words)” value in series [1] (presence vs absence of steady-state BI 425809) was “within ±4% of 100%”. Further, the “AUC0–tz, Adjusted gMean Ratio (90% CI)” value in series [1] is 97.9 (86.6–110.6) %. In addition, the “Cmax, Adjusted gMean Ratio (90% CI)” value in series [1] is given as 100.6 (86.9–116.5) %.

As to `Cc1ncc2n1-c1ccc(Cl)cc1C(c1ccccc1F)=NC2` [Midazolam, midazolam], the “decrease of the adjusted gMean ratio” value in series [1] (BI 425809 25 mg once daily) is 29.4%. In series [1] (setting [5]), the AUC(0-t) is 16.7 ng·h/mL; the AUC(0-inf) was found to be 17.4 ng·h/mL; the Cmax (as a rule, the peak of the concentration-time curve) is 6.9 ng/mL. For the same molecule, in series [1] (setting [6]), the AUC(0-t) is 16.6 ng·h/mL and the Cmax was found to be 6.6 ng/mL. In series [1] (setting [7]), this molecule registered an AUC(0-t) of 23.5 ng·h/mL and a Cmax of 8.5 ng/mL. The molecule further showed a half-life in series [1] (t1/2, gMean (geometric coefficient of variation), on a background of steady-state BI 425809) of 2.8 h. Besides, the “t1/2, gMean (geometric coefficient of variation)” value in series [1] (midazolam alone) is 3.3 [22.8] hours. Besides, in series [1], the “AUC0–tz, Adjusted gMean Ratio (90% CI)” value is reported as 70.6 (63.9–78.1) % and the “Cmax, Adjusted gMean Ratio (90% CI)” value was 77.6 (67.3–89.4) %. In addition, in series [1] (listed as midazolam), the “AUC0–tz, Adjusted gMean Ratio (90% CI)” value was determined as 70.6% and the “Cmax, Adjusted gMean Ratio (90% CI)” value worked out at 77.6%. In series [1] (setting [8]), the “Cmax, arithmetic mean (SD)” value is listed as 9.03 (3.3)* ng/mL.

Turning to `COc1ccc2[nH]c([S+]([O-])Cc3ncc(C)c(OC)c3C)nc2c1` (centres unmarked) [Omeprazole, omeprazole], the “AUC0–tz, arithmetic mean (SD)” value in series [1] (setting [3]) is listed as 604.0 (733.0) ng⋅h/mL. Moreover, the results for the AUC(0-t) in series [1] (setting [6]) and in series [1] (setting [7]) were 430 ng·h/mL and 483 ng·h/mL, respectively. The molecule also returned an AUC(0-inf) in series [1] (setting [5]) of 609 ng·h/mL. Moreover, the Cmax was 257 ng/mL in series [1] (setting [5]), 225 ng/mL in series [1] (setting [6]) and 220 ng/mL in series [1] (setting [7]).

Consider `CC(=O)C[C@H](c1ccccc1)c1c(O)c2ccccc2oc1=O` [R-warfarin], for which the “AUC0–tz, arithmetic mean (SD)” value in series [1] (setting [3]) was 23,000.0 (5360.0) ng⋅h/mL; in series [1] (setting [8]), 23,000.0 (4860.0) ng⋅h/mL. Moreover, the “AUC0–∞, arithmetic mean (SD)” value is 27,500.0 (7200.0) ng⋅h/mL in series [1] (setting [3]) and 27,900.0 (6680.0) ng⋅h/mL in series [1] (setting [8]). The “AUC0–tz, gMean” value is recorded as 22,457.1 ng⋅h/mL in series [1] (setting [4]) and 22,615.1 ng⋅h/mL in series [1] (Probe Drug Only, healthy males). Moreover, the “Cmax, gMean” value in series [1] (setting [4]) is 541.8 ng/mL; in series [1] (Probe Drug Only, healthy males), 525.0 ng/mL.

`CC(=O)C[C@@H](c1ccccc1)c1c(O)c2ccccc2oc1=O` [S-warfarin]: the “AUC0–tz, arithmetic mean (SD)” value in series [1] (setting [3]) is 15,600.0 (3590.0) ng⋅h/mL; in series [1] (setting [8]), 15,400.0 (3480.0) ng⋅h/mL. Further, the “AUC0–∞, arithmetic mean (SD)” value in series [1] (setting [3]) was 17,000.0 (3880.0) ng⋅h/mL; in series [1] (setting [8]), 16,900.0 (3870.0) ng⋅h/mL. Besides, the “AUC0–tz, gMean” value in series [1] (setting [4]) was 15,205.1 ng⋅h/mL; in series [1] (Probe Drug Only, healthy males), 15,107.9 ng⋅h/mL. In series [1] (setting [4]), the “Cmax, gMean” value was 553.7 ng/mL.

Take `O[C@@H](COc1cccc2ncccc12)CN1CCN([C@@H]2c3ccccc3[C@@H]3[C@H](c4ccccc42)C3(F)F)CC1` [zosuquidar]: the “effect on P-gp-mediated transcellular transport of digoxin (in words)” value in series [2] is on record as “inhibited”.
